Active and inactive are the calls of the source. The calls are words filed in the database; no cut-off is given here.
How the values were obtained:
[1] = molecular target: T1, Serine/threonine-protein kinase Chk1 (Homo sapiens, UniProt O14757); assay: Inhibition of human Chk1
T1 sequence (O14757 whole entry): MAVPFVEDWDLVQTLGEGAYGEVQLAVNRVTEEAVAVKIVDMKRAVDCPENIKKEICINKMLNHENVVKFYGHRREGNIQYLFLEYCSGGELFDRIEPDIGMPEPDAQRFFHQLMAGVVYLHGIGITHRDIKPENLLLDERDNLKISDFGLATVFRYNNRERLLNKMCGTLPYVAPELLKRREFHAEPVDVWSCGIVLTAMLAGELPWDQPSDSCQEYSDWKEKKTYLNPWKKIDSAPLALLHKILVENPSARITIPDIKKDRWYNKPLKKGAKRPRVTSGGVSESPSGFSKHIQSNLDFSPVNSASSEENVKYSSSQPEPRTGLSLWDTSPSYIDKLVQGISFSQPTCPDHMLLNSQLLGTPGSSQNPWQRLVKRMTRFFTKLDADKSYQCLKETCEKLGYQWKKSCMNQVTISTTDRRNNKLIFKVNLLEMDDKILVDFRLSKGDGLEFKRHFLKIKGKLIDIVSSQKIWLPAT
Outline: (§1)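 Chk1, commercial or GST-Chk1 purified from baculovirus-infected Sf9 cell extracts. Percent inhibition measured at a single compound concentration; IC50 also determined.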

[2] = molecular target: T2, Serine/threonine-protein kinase Chk1 (Homo sapiens) (UniProt O14757); assay: Inhibition of human Chk1 at 10 uM; outline: as §1
T2 sequence (whole entry): T1 sequence (O14757 whole entry)

L1210 = assay: Antiproliferative activity against mouse L1210 cells by microculture tetrazolium assay; assay type: functional, cell-based
Outline: (§2)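 Cells grown in RPMI 1640 with 10% fetal calf serum, 2 mM L-glutamine, penicillin/streptomycin and 10 mM HEPES (pH 7.4). Continuous exposure to graded compound concentrations for four doubling times. MTT (5 mg/mL) added, 4 h at 37 °C, formazan dissolved in DMSO, optical density read. IC50 is the concentration halving optical density relative to untreated controls.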

[3] = Antiproliferative activity against human […] cells microculture tetrazolium assay; assay type: functional, cell-based; outline: as §2
HT-29 = assay: Antiproliferative activity against human HT29 cells microculture tetrazolium assay; assay type: functional, cell-based; outline: as §2
[4] = molecular target: Proto-oncogene tyrosine-protein kinase Src (Homo sapiens) (UniProt P12931); assay: Inhibition of Src kinase at 10 uM
Sequence of Proto-oncogene tyrosine-protein kinase Src (Homo sapiens) (P12931 2-536 limits assumed): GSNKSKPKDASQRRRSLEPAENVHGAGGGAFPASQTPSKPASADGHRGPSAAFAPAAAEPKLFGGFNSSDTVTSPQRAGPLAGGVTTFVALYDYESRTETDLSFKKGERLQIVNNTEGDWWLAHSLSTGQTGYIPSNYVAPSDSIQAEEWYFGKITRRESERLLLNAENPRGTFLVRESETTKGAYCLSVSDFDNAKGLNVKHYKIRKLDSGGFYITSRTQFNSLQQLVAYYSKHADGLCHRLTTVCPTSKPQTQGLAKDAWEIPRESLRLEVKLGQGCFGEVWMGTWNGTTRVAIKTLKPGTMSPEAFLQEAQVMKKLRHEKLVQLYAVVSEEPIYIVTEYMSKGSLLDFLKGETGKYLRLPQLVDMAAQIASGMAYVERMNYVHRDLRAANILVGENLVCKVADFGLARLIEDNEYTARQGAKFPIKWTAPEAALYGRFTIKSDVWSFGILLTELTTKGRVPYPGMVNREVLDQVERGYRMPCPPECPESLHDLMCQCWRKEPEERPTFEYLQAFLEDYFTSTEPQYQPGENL
Outline: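 Radiometric Src kinase assay. 20 min at 30 °C, stopped with 0.85% orthophosphoric acid, captured on phosphocellulose filter, washed with orthophosphoric acid, dried with acetone.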

IC50 [1] [µM] | inhibition [2] [%] | IC50 (L1210) [µM] | IC50 (HT-29) [µM] | inhibition [4] [%] | Activity [2] | Compound | IC50 [3] [µM]
0.05 | 85.4 | 45.8 | 8.2 | – | – | O=C1NC(=O)c2c1c1c(c3c2[nH]c2ccccc23)C(=O)NC1 | 10.2
– | 11 | 54.4 | 46.7 | – | – | O=C1NC(=O)c2c1cc(O)c1c2[nH]c2ccccc21 | 34.4
0.21 | 72.4 | 5.5 | 3.9 | 11.5 | – | CCOC(=O)c1cc2c(c3c1[nH]c1ccccc13)C(=O)N(CO)C2=O | 2.9
– | – | – | – | – | – | O=C1NC(=O)c2c1c1[nH]cnc1c1[nH]c3ccccc3c21 [GRANULATIMIDE] | 6.1
– | – | 10.6 | 31.7 | – | inactive | CCOC(=O)c1c2c(c3[nH]c4ccccc4c3c1O)C(=O)N(CO)C2=O | 11.5
0.37 | 71.7 | 47 | > 100 | – | – | O=C1NC(=O)c2c1c1c(c3c2[nH]c2ccccc23)CNC1=O | 58.9
– | – | 57.5 | 84.9 | – | inactive | CCOC(=O)c1c2c(c3[nH]c4ccccc4c3c1O)C(=O)NC2=O | 33.6
> 5 | 71.7 | 5.8 | 4 | – | – | CCOC(=O)c1cc2c(c3c1[nH]c1ccccc13)C(=O)NC2=O | 2.3
– | 45.3 | 4.9 | 6.4 | – | – | CCOC(=O)c1cc2c(c3[nH]c4ccccc4c13)C(=O)NC2=O | 3.8
– | 10.6 | 5.7 | 6.2 | – | – | O=C1NC(=O)C2C1c1[nH]c3ccccc3c1C1C(=O)OC(=O)C12 (stereo unspecified) | –
– | – | – | – | – | – | O=C1NC(=O)c2c1c1c3ccccc3[nH]c1n1cncc21 [ISOGRANULATIMIDE] | 13
– | – | 11.9 | 33 | – | inactive | O=c1[nH]c(=O)c2c1c1[nH]c3ccccc3c1c1c(=O)oc(=O)c21 | 10.7
